# ChEMBL document CHEMBL3351351, “Synthesis and evaluation of sulfonylethyl-containing phosphotriesters of 3'-azido-3'-deoxythymidine as anticancer prodrugs” (Bioorg Med Chem, 2014)
# Legend:
# [1] = Cytotoxicity against human H460 cells after 72 hrs by MTT assay; type: functional, cell-based; settings: NCI-H460, 72 h
# [2] = Cytotoxicity against human KB-3-1 cells after 72 hrs by MTT assay; type: functional, cell-based; settings: KB 3-1, 72 h
# SW-620 = test: Cytotoxicity against human SW620 cells after 72 hrs by MTT assay; type: functional, cell-based; settings: SW-620, 72 h
# MCF7 = test: Cytotoxicity against human MCF7 cells after 72 hrs by MTT assay; type: functional, cell-based; settings: MCF7, 72 h
# [3] = Half life in 0.1 M phosphate buffer at pH 7.4 at 37 degC by TLC; type: physicochemical
# Method in brief: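 Compound incubated in 0.1 M phosphate buffer pH 7.4 at 37 °C with shaking for varying times. Stopped with 2.0 M acetate buffer (pH 5) and ethanol, then chilled on ice and analysed by TLC. Percent parent left relative to zero-time control plotted against time; t1/2 = ln2/k from decay rate constant; mean ± SD of three independent experiments.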
# [4] = Half life in human plasma by TLC; type: ADME, cell-free
# Method in brief: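 Freshly reconstituted lyophilized human plasma in 0.1 M phosphate buffer pH 7.4 (0.4 mL plasma solution plus 0.1 mL drug solution) incubated at 37 °C. Stopped as for the buffer test, proteins spun out at 3000 × g for 30 min, supernatant run on TLC. Half-life from first-order decay, three independent experiments; the ratio compares it with the buffer half-life.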
# 143B [5] = test: Cytotoxicity against human 143B cells after 72 hrs by MTT assay; type: functional, cell-based
# 143B [6] = test: Cytotoxicity against human thymidine kinase-deficient 143B cells after 72 hrs by MTT assay; type: functional, cell-based
# 143B [7] = test: Ratio of IC50 for human thymidine kinase-deficient 143B cells to IC50 for human 143B cells; type: functional
# Method in brief: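 143B kept in EMEM with 10% FBS and 1% penicillin/streptomycin; the TK-deficient 143B/TK⁻ line kept in EMEM with 0.015 mg/mL 5-BrdU.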
SMILES,IC50 [1] [µM],IC50 [2] [µM],IC50 (SW-620) [µM],IC50 (MCF7) [µM],half-life [3] [h],half-life [4] [h],IC50 (143B [5]) [µM],IC50 (143B [6]) [µM],Ratio IC50 (143B [7])
Cc1cn([C@H]2C[C@H](N=[N+]=[N-])[C@@H](COP(=O)(OCCS(=O)(=O)c3ccccc3)OCCS(=O)(=O)c3ccccc3)O2)c(=O)[nH]c1=O,7.59,11,43,16.3,0.71,0.23,16.3,–,–
Cc1ccc(S(=O)(=O)CCOP(=O)(OCCS(=O)(=O)c2ccc(C)cc2)OC[C@H]2O[C@@H](n3cc(C)c(=O)[nH]c3=O)C[C@@H]2N=[N+]=[N-])cc1,11.3,14.4,46.6,19.6,1.09,0.4,19.6,–,–
COc1ccc(S(=O)(=O)CCOP(=O)(OCCS(=O)(=O)c2ccc(OC)cc2)OC[C@H]2O[C@@H](n3cc(C)c(=O)[nH]c3=O)C[C@@H]2N=[N+]=[N-])cc1,1.71,4.68,7.62,6.38,1.44,0.55,5.45,5.16,0.9
Cc1cn([C@H]2C[C@H](N=[N+]=[N-])[C@@H](COP(=O)(OCCS(=O)(=O)c3ccc(Cl)cc3)OCCS(=O)(=O)c3ccc(Cl)cc3)O2)c(=O)[nH]c1=O,4.47,7.84,11.6,9.46,0.36,0.13,7.83,8.8,1.1
Cc1cn([C@H]2C[C@H](N=[N+]=[N-])[C@@H](COP(=O)(OCCS(=O)(=O)c3ccc([N+](=O)[O-])cc3)OCCS(=O)(=O)c3ccc([N+](=O)[O-])cc3)O2)c(=O)[nH]c1=O,15.2,20.4,57,22.9,0.07,0.02,23.1,–,–
Cc1cn([C@H]2C[C@H](N=[N+]=[N-])[C@@H](COP(=O)(OCC(C)S(=O)(=O)c3ccccc3)OCC(C)S(=O)(=O)c3ccccc3)O2)c(=O)[nH]c1=O (some centres undefined),23.7,25.2,68.2,27.6,13.6,4.21,27.4,–,–
Cc1cn([C@H]2C[C@H](N=[N+]=[N-])[C@@H](COP(=O)(OC(C)CS(=O)(=O)c3ccccc3)OC(C)CS(=O)(=O)c3ccccc3)O2)c(=O)[nH]c1=O (some centres undefined),14.6,18.4,54.8,22.4,3.56,1.35,22.5,–,–
CCC(CS(=O)(=O)c1ccccc1)OP(=O)(OC[C@H]1O[C@@H](n2cc(C)c(=O)[nH]c2=O)C[C@@H]1N=[N+]=[N-])OC(CC)CS(=O)(=O)c1ccccc1 (some centres undefined),5.13,8.28,27.8,12.2,5.42,1.77,11.5,13.3,1.2
Cc1cn([C@H]2C[C@H](N=[N+]=[N-])[C@@H](COP(=O)(OC(C)C(C)S(=O)(=O)c3ccccc3)OC(C)C(C)S(=O)(=O)c3ccccc3)O2)c(=O)[nH]c1=O (some centres undefined),22.2,24.2,66.7,26.8,279,70.1,26.4,–,–
Cc1cn([C@H]2C[C@H](N=[N+]=[N-])[C@@H](COP(=O)(OCC(c3ccccc3)S(=O)(=O)c3ccccc3)OCC(c3ccccc3)S(=O)(=O)c3ccccc3)O2)c(=O)[nH]c1=O (some centres undefined),7.13,9.82,42.2,14.1,2.16,0.51,14.2,19.7,1.2
Cc1cn([C@H]2C[C@H](N=[N+]=[N-])[C@@H](COP(=O)(OCCS(=O)(=O)c3ccccc3)Oc3ccccc3)O2)c(=O)[nH]c1=O (some centres undefined),18.2,21.7,62.1,25.3,1.22,0.45,25.4,–,–
Cc1ccc(OP(=O)(OCCS(=O)(=O)c2ccccc2)OC[C@H]2O[C@@H](n3cc(C)c(=O)[nH]c3=O)C[C@@H]2N=[N+]=[N-])cc1 (some centres undefined),24.7,27.1,71.7,28.2,1.32,0.6,28.3,–,–
COc1ccc(OP(=O)(OCCS(=O)(=O)c2ccccc2)OC[C@H]2O[C@@H](n3cc(C)c(=O)[nH]c3=O)C[C@@H]2N=[N+]=[N-])cc1 (some centres undefined),12.3,15.2,47.3,20.4,1.53,0.6,20.2,25.3,1.3
Cc1cn([C@H]2C[C@H](N=[N+]=[N-])[C@@H](COP(=O)(OCCS(=O)(=O)c3ccccc3)Oc3ccc(F)cc3)O2)c(=O)[nH]c1=O (some centres undefined),20.8,23.3,64.5,26.2,1.08,0.37,26.6,–,–
Cc1cn([C@H]2C[C@H](N=[N+]=[N-])[C@@H](COP(=O)(OCCS(=O)(=O)c3ccccc3)Oc3ccc(Cl)cc3)O2)c(=O)[nH]c1=O (some centres undefined),17.9,21.4,61.3,25,0.79,0.35,24.4,–,–
Cc1ccc(OP(=O)(OCCSc2ccccc2)OC[C@H]2O[C@@H](n3cc(C)c(=O)[nH]c3=O)C[C@@H]2N=[N+]=[N-])cc1 (some centres undefined),–,–,–,–,12,20,–,–,–
Cc1cn([C@H]2C[C@H](N=[N+]=[N-])[C@@H](CO)O2)c(=O)[nH]c1=O [ZIDOVUDINE],6.81,9.17,39.1,13.7,–,–,12.2,148,12.1
